Measured values: ChEMBL document CHEMBL3352013, “The design and synthesis of potent and selective inhibitors of Trypanosoma brucei glycogen synthase kinase 3 for the treatment of human african trypanosomiasis” (J Med Chem, 2014)

What was measured:
[1] = Selectivity ratio, ratio of IC50 for human CDK2/cyclin A to IC50 for Trypanosoma brucei GSK3
MRC5 = assay: Cytotoxicity against human MRC5 cells assessed as growth inhibition after 72 hrs; type: cell-based; conditions: MRC5, 72 h
Procedure, shortened: (§1)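 Resazurin viability assay: 2 × 10³ cells/well (MRC5 in MEM + 10% FBS; bloodstream-form T. b. brucei in appropriate medium), compounds 50 μM to 0.5 nM, 37 °C, 5% CO₂ for 69 h, then resazurin 50 μM final for further 4 h; fluorescence read. Concentration giving 50% growth inhibition over 72 h; average of two or more experiments.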

[2] = tested on: Trypanosoma brucei brucei; assay: Trypanocidal activity against bloodstream stage of Trypanosoma brucei brucei assessed as inhibition of proliferation after 72 hrs; type: functional, organism-based; procedure, shortened: as §1
[3] = Inhibition of Trypanosoma brucei GSK3 using biotinylated GSP2 substrate by flashplate assay
Procedure, shortened: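 Radiometric Flashplate assay: 2.5 nM TbGSK3 short, 1 μM biotinylated GSP2, 1 μM ATP plus [γ-33P]-ATP. 10-point titration 30 μM to 0.3 nM final, 1% DMSO. IC50 averaged over two or more experiments; standard GW8510 used for reproducibility (MSR).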

CDK2/Cyclin A2 = CDK2/Cyclin A2 (Homo sapiens, UniProt P24941); assay: Inhibition of human CDK2/cyclin A using Biotin-C6-PKTPKKAKKL substrate; type: protein-complex assay
[4] = Selectivity ratio, ratio of IC50 for human GSK3 to IC50 Trypanosoma brucei GSK3
[5] = target: Glycogen synthase kinase-3 (Homo sapiens, UniProt P49840+P49841); assay: Inhibition of human GSK3 using biotinylated GSP2 substrate by flashplate assay; type: protein assay

| SMILES | Ratio IC50 [1] | EC50 (MRC5) [µM] | EC50 [2] [µM] | IC50 [3] [µM] | IC50 (CDK2/Cyclin A2) [µM] | Ratio IC50 [4] | IC50 [5] [µM] |
| --- | --- | --- | --- | --- | --- | --- | --- |
| COc1cccc(OC)c1C(=O)Nc1c[nH]nc1C(=O)NCCCOC(C)C | > 10000 | > 50 | 6.6 | 0.001 | > 10 |  |  |
| COc1cccc(OC)c1C(=O)Nc1c[nH]nc1C(=O)N[C@H]1CC[C@H](O)CC1 | 800 | 34 | 6.4 | 0.002 | 1.6 | 35 | 0.07 |
| CO[C@H]1CC[C@H](NC(=O)c2n[nH]cc2NC(=O)c2ncoc2-c2ccccc2)CC1 | 24 | 28 | > 50 | 0.92 | 22 | 0.0058 | 0.005 |
| COc1cccc(OC)c1C(=O)Nc1c[nH]nc1C(=O)NC1CC2CCC1C2 (stereo not drawn) | > 560 | > 50 | 16 | 0.018 | > 10 |  |  |
| COc1cccc(OC)c1C(=O)Nc1c[nH]nc1C(=O)NCc1ccccn1 | > 670 | > 50 | 20 | 0.015 | > 10 | 21 | 0.32 |
| CO[C@H]1CC[C@H](NC(=O)c2n[nH]cc2NC(=O)C2CCC(F)(F)CC2)CC1 | 2 | > 50 | 16 | 0.5 | 1 | 0.16 | 0.008 |
| COc1cccc(OC)c1C(=O)Nc1c[nH]nc1C(=O)NC1CCCCC1 | 1200 | 35 | 4.1 | 0.001 | 1.2 | 50 | 0.05 |
| CO[C@H]1CC[C@H](NC(=O)c2n[nH]cc2NC(=O)c2ccc(OC(F)F)cc2)CC1 | 17 | 2.5 | 1.1 | 0.016 | 0.27 |  | < 0.005 |
| COc1cccc(OC)c1C(=O)Nc1c[nH]nc1C(=O)Nc1ccncc1 | 330 | > 50 | 8.2 | 0.004 | 1.3 | 30 | 0.12 |
| COc1cccc(OC)c1C(=O)Nc1c[nH]nc1C(=O)NCCN1CCOCC1 | > 190 | > 50 | > 50 | 0.054 | > 10 | 12 | 0.63 |
| CO[C@H]1CC[C@H](NC(=O)c2n[nH]cc2NC(=O)c2cc3ccccn3n2)CC1 | 0.67 | 1 | 1.9 | 0.063 | 0.042 |  | < 0.005 |
| COc1cccc(OC)c1C(=O)Nc1c[nH]nc1C(=O)NC1CCN(Cc2ccccc2)C1 (stereo not drawn) | > 1300 | 38 | 8.9 | 0.008 | > 10 | 10 | 0.08 |
| CO[C@H]1CC[C@H](NC(=O)c2n[nH]cc2NC(=O)c2ccccc2Nc2cccc(C)c2C)CC1 |  | 16 | 5.8 | 0.066 |  | 0.45 | 0.03 |
| COc1cc(OC)c(C(=O)Nc2c[nH]nc2C(=O)N[C@H]2CC[C@H](OC)CC2)c(OC)c1 | 1000 | > 50 | 5.9 | 0.003 | 3.1 | 30 | 0.09 |
| CO[C@H]1CC[C@H](NC(=O)c2n[nH]cc2NC(=O)c2ccccc2C(F)(F)F)CC1 | 5.6 | 3.3 | 2.3 | 0.018 | 0.1 |  | < 0.013 |
| CO[C@H]1CC[C@H](NC(=O)c2n[nH]cc2NC(=O)c2cc3ccccc3o2)CC1 |  | 0.8 | 1.2 | 0.013 |  |  | < 0.005 |
| CO[C@H]1CC[C@H](NC(=O)c2n[nH]cc2NC(=O)c2cnc3ccccn23)CC1 | 1.6 | 5.9 | 2.6 | 0.094 | 0.15 |  | < 0.005 |
| CO[C@H]1CC[C@H](NC(=O)c2n[nH]cc2NC(=O)c2ccccc2F)CC1 |  | 1 | 0.4 | 0.02 | 0.014 | 0.25 | < 0.005 |
| CO[C@H]1CC[C@H](NC(=O)c2n[nH]cc2NC(=O)c2cc(F)cc(F)c2)CC1 | 3.5 | 0.6 | 2.6 | 0.024 | 0.083 |  | < 0.005 |
| COc1cccc(OC)c1C(=O)Nc1c[nH]nc1C(=O)NCC1CCCCC1 |  | > 50 | 7.7 | 0.001 |  |  |  |
| COc1cccc(OC)c1C(=O)Nc1c[nH]nc1C(=O)O |  | > 50 | > 50 | > 50 | > 10 |  | > 10 |
| CO[C@H]1CC[C@H](NC(=O)c2n[nH]cc2NC(=O)c2cc(Cl)cc(Cl)c2)CC1 | 11 | 13 | 9.6 | 0.057 | 0.63 |  | < 0.005 |
| CO[C@H]1CC[C@H](NC(=O)c2n[nH]cc2NC(=O)c2ccc(N3CCCC3)cc2)CC1 | 6.8 | > 50 | 2.7 | 0.019 | 0.13 |  | < 0.005 |
| COc1cccc(OC)c1C(=O)Nc1c[nH]nc1C(=O)NC1CCC(C)CC1 (mixture of isomers) | 4800 | 45 | 6.7 | 0.001 | > 4.8 |  |  |
| CCCCCNC(=O)c1n[nH]cc1NC(=O)c1c(OC)cccc1OC | 4800 | > 50 | 7.3 | 0.001 | 4.8 |  | 0.1 |
| COc1cccc(OC)c1C(=O)Nc1c[nH]nc1C(=O)NC1CC1 |  | > 50 | 19 | 0.012 | > 10 | 18 | 0.22 |
| CO[C@H]1CC[C@H](NC(=O)c2n[nH]cc2NC(=O)c2ccc(F)cc2F)CC1 | 4.2 | 11 | 3.8 | 0.053 | 0.22 |  | < 0.005 |
| COc1ccccc1C(=O)Nc1c[nH]nc1C(=O)N[C@H]1CC[C@H](OC)CC1 | 25 | 1.5 | 0.9 | 0.004 | 0.1 |  | < 0.013 |
| CO[C@H]1CC[C@H](NC(=O)c2n[nH]cc2NC(=O)c2ccc(N3CCN(C)CC3)cc2)CC1 | 14 | 20 | 2 | 0.07 | 1 |  | < 0.005 |
| CO[C@H]1CC[C@H](NC(=O)c2n[nH]cc2NC(=O)c2ccccc2Nc2ccccc2)CC1 |  | 35 | 4.4 | 0.011 |  | 1.8 | 0.02 |
